Measurements taken from ChEMBL document CHEMBL2177069, “Novel peptidomimetic compounds containing redox active chalcogens and quinones as potential anticancer agents” (Eur J Med Chem, 2012).
Active and inactive are the calls of the source. No cut-off for these calls is given here.

Legend:
NCI/ADR-RES = assay: Cytotoxicity against human NCI/ADR-RES cells; assay type: functional
SK-MEL-28 = assay: Cytotoxicity against human SK-MEL-28 cells; assay type: functional
PtK2 [1] = assay: Induction of oxidative stress in potoroo PtK2 cells assessed as change in microtubular network after 24 hrs by immunofluorescence microscopic analysis; assay type: functional, cell-based; conditions: Potorous tridactylus
How it was run: (§1)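 PtK2 cells were grown on coverslips and treated once semi-confluent, for 24 h. Cells were fixed with 3.7% paraformaldehyde followed by 0.1% Triton X-100, or with cold methanol/acetone 50:50. Primary and secondary antibodies were applied for 45 min each: anti-GRP94 for ER, anti-α-tubulin. Actin was stained with phalloidin and nuclei with DAPI. Imaging was by fluorescence microscopy with a CCD camera.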

HCT-15 = assay: Cytotoxicity against human HCT15 cells; assay type: functional
PtK2 [2] = assay: Induction of oxidative stress in potoroo PtK2 cells assessed as change in cell morphology after 24 hrs by immunofluorescence microscopic analysis; assay type: functional, cell-based; conditions: Potorous tridactylus; how it was run: as §1
OVCAR-3 = assay: Cytotoxicity against human OVCAR3 cells; assay type: functional
NCI-H23 = assay: Cytotoxicity against human NCI-H23 cells; assay type: functional
A498 = assay: Cytotoxicity against human A498 cells after 24 hrs by MTT assay; assay type: functional, cell-based; conditions: A498, 24 h
How it was run: (§2)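 MTT assay. Cells were seeded at 50,000 cells/mL in medium with 10% fetal calf serum and grown for two days at 37 °C, 10% CO2. Serial dilutions of compound were then added for 24 h. MTT was added (final 0.5 mg/mL) for 2 h, and the formazan was pelleted, washed, dissolved in isopropanol with 0.4% HCl and read at 590 nm. IC50 is the concentration giving 50% of untreated-control absorbance, taken from dose-response curves; mean of two parallel experiments.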

SK-OV-3 = assay: Cytotoxicity against human SKOV3 cells; assay type: functional
MDA-MB-231 = assay: Cytotoxicity against human MDA-MB-231 cells; assay type: functional
SN12C = assay: Cytotoxicity against human SN12C cells; assay type: functional
Saccharomyces cerevisiae [3] = assay: Growth inhibition of GSH2-deficient Saccharomyces cerevisiae YOL049W mutant at 20 ug/disc after 24 to 48 hrs by agar diffusion assay; assay type: functional; conditions: read-out: DIZ
How it was run: (§3)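 S. cerevisiae deletion mutants or wild type grown on YPD, seeded into liquid agar medium at an optical density of 0.1. 6 mm paper discs soaked with methanolic compound solution were placed on the plates and incubated at 30 °C. Growth was checked after 1 and 2 days, and the inhibition zone diameter was recorded in mm.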

K562 = assay: Cytotoxicity against human K562 cells; assay type: functional
Saccharomyces cerevisiae [4] = assay: Growth inhibition of PST2-deficient Saccharomyces cerevisiae YDR032C mutant at 20 ug/disc 24 to 48 hrs by agar diffusion assay; assay type: functional; conditions: read-out: DIZ; how it was run: as §3
NCI-H460 = assay: Cytotoxicity against human NCI-H460 cells; assay type: functional
Saccharomyces cerevisiae [5] = assay: Growth inhibition of SOD1-deficient Saccharomyces cerevisiae YJR104C mutant at 20 ug/disc after 24 to 48 hrs by agar diffusion assay; assay type: functional; conditions: read-out: DIZ; how it was run: as §3
UACC-257 = assay: Cytotoxicity against human UACC257 cells; assay type: functional
SF-268 = assay: Cytotoxicity against human SF268 cells; assay type: functional
Hs-578T = assay: Cytotoxicity against human Hs578T cells; assay type: functional
PC-3 = assay: Cytotoxicity against human PC3 cells; assay type: functional
A549 = assay: Cytotoxicity against human A549 cells; assay type: functional
IGROV-1 = assay: Cytotoxicity against human IGROV1 cells; assay type: functional
LOX IMVI = assay: Cytotoxicity against human LOXIMVI cells; assay type: functional
OVCAR-4 = assay: Cytotoxicity against human OVCAR4 cells; assay type: functional
MCF7 [6] = assay: Cytotoxicity against human MCF7 cells; assay type: functional
PtK2 [7] = assay: Induction of oxidative stress in potoroo PtK2 cells assessed as reduction in cell adhesion after 24 hrs by immunofluorescence microscopic analysis; assay type: functional, cell-based; conditions: Potorous tridactylus; how it was run: as §1
OVCAR-5 = assay: Cytotoxicity against human OVCAR5 cells; assay type: functional
PtK2 [8] = assay: Induction of oxidative stress in potoroo PtK2 cells assessed as reduction in actin stress fibres after 24 hrs by immunofluorescence microscopic analysis; assay type: functional, cell-based; conditions: Potorous tridactylus; how it was run: as §1
U-251 = assay: Cytotoxicity against human U251 cells; assay type: functional
MOLT-4 = assay: Cytotoxicity against human MOLT4 cells; assay type: functional
Saccharomyces cerevisiae [9] = assay: Growth inhibition of SOD2-deficient Saccharomyces cerevisiae YHR008C mutant at 20 ug/disc 24 to 48 hrs by agar diffusion assay; assay type: functional; conditions: read-out: DIZ; how it was run: as §3
CCRF-CEM = assay: Cytotoxicity against human CCRF-CEM cells; assay type: functional
EKVX = assay: Cytotoxicity against human EKVX cells; assay type: functional
HOP-62 = assay: Cytotoxicity against human HOP62 cells; assay type: functional
MCF7 [10] = assay: Cytotoxicity against human MCF7 cells after 24 hrs by MTT assay; assay type: functional, cell-based; conditions: MCF7, 24 h; how it was run: as §2
HL-60 = assay: Cytotoxicity against human HL60 cells; assay type: functional
COLO 205 = assay: Cytotoxicity against human COLO205 cells; assay type: functional
Saccharomyces cerevisiae [11] = assay: Growth inhibition of COX17-deficient Saccharomyces cerevisiae YLL009C mutant at 20 ug/disc after 24 to 48 hrs by agar diffusion assay; assay type: functional; conditions: read-out: DIZ; how it was run: as §3
Saccharomyces cerevisiae [12] = assay: Growth inhibition of GTT2-deficient Saccharomyces cerevisiae YLL060C mutant at 20 ug/disc after 24 to 48 hrs by agar diffusion assay; assay type: functional; conditions: read-out: DIZ; how it was run: as §3
[13] = read-out: pLC50 (the source's name) (converted)

Structure (SMILES): CC1=C(SCCC(=O)OC(C[Se]C2=C(C)C(=O)c3ccccc3C2=O)C(=O)NCCCCCC(=O)OCc2ccccc2)C(=O)c2ccccc2C1=O (stereo not drawn)
- GI50 (NCI/ADR-RES): 4.57 µM
- CC50 (NCI/ADR-RES; [13]): 81.3 µM
- TGI (NCI/ADR-RES; read-out: pTGI (converted)): 18.2 µM
- GI50 (SK-MEL-28): 11.7 µM
- LC50 (SK-MEL-28): 51.3 µM
- TGI (SK-MEL-28; read-out: pTGI (converted)): 24.5 µM
- Activity (PtK2 [1]): inactive
- GI50 (HCT-15): 6.61 µM
- LC50 (HCT-15): 58.9 µM
- TGI (HCT-15; read-out: pTGI (converted)): 21.4 µM
- Activity (PtK2 [2]): Active
- GI50 (OVCAR-3): 5.01 µM
- LC50 (OVCAR-3): 42.7 µM
- TGI (OVCAR-3; read-out: pTGI (converted)): 18.2 µM
- GI50 (NCI-H23): 2.75 µM
- LC50 (NCI-H23): 52.5 µM
- TGI (NCI-H23; read-out: pTGI (converted)): 7.76 µM
- IC50 (A498): 5 µM
- GI50 (SK-OV-3): 7.08 µM
- LC50 (SK-OV-3): 44.7 µM
- TGI (SK-OV-3; read-out: pTGI (converted)): 19.5 µM
- GI50 (MDA-MB-231): 6.76 µM
- LC50 (MDA-MB-231): 55 µM
- TGI (MDA-MB-231; read-out: pTGI (converted)): 21.9 µM
- GI50 (SN12C): 4.68 µM
- LC50 (SN12C): 57.5 µM
- TGI (SN12C; read-out: pTGI (converted)): 16.6 µM
- zone of inhibition at 20 µg/disc (Saccharomyces cerevisiae [3]): 10 mm
- GI50 (K562): 3.02 µM
- LC50 (K562): > 100 µM
- TGI (K562; read-out: pTGI): > 100 µM
- zone of inhibition at 20 µg/disc (Saccharomyces cerevisiae [4]): 11 mm
- GI50 (NCI-H460): 1.91 µM
- LC50 (NCI-H460): 14.1 µM
- TGI (NCI-H460; read-out: pTGI (converted)): 4.57 µM
- zone of inhibition at 20 µg/disc (Saccharomyces cerevisiae [5]): 16 mm
- GI50 (UACC-257): 3.47 µM
- LC50 (UACC-257): 34.7 µM
- TGI (UACC-257; read-out: pTGI (converted)): 10 µM
- GI50 (SF-268): 7.41 µM
- LC50 (SF-268): 44.7 µM
- TGI (SF-268; read-out: pTGI (converted)): 20 µM
- GI50 (Hs-578T): 7.59 µM
- LC50 (Hs-578T): > 100 µM
- TGI (Hs-578T; read-out: pTGI (converted)): > 100 µM
- GI50 (PC-3): 2.57 µM
- LC50 (PC-3): 55 µM
- TGI (PC-3; read-out: pTGI (converted)): 9.12 µM
- GI50 (A549): 3.98 µM
- LC50 (A549): > 100 µM
- TGI (A549; read-out: pTGI (converted)): 11.5 µM
- GI50 (IGROV-1): 2.14 µM
- LC50 (concentration killing 50% of cells) (IGROV-1): 53.7 µM
- TGI (IGROV-1; read-out: pTGI (converted)): 14.5 µM
- GI50 (LOX IMVI): 2.75 µM
- LC50 (LOX IMVI): 69.2 µM
- TGI (LOX IMVI; read-out: pTGI (converted)): 11.5 µM
- GI50 (OVCAR-4): 12.3 µM
- LC50 (OVCAR-4): 51.3 µM
- TGI (OVCAR-4; read-out: pTGI (converted)): 25.1 µM
- GI50 (MCF7 [6]): 4.79 µM
- LC50 (MCF7 [6]): > 100 µM
- TGI (MCF7 [6]; read-out: pTGI (converted)): 29.5 µM
- Activity (PtK2 [7]): Active
- GI50 (OVCAR-5): 5.01 µM
- LC50 (OVCAR-5): 61.7 µM
- TGI (OVCAR-5; read-out: pTGI (converted)): 18.6 µM
- Activity (PtK2 [8]): Active
- GI50 (U-251): 4.07 µM
- LC50 (U-251): 46.8 µM
- TGI (U-251; read-out: pTGI (converted)): 13.5 µM
- GI50 (MOLT-4): 4.07 µM
- LC50 (MOLT-4): > 100 µM
- TGI (MOLT-4; read-out: pTGI (converted)): > 100 µM
- zone of inhibition at 20 µg/disc (Saccharomyces cerevisiae [9]): 15 mm
- GI50 (CCRF-CEM): 2.82 µM
- LC50 (CCRF-CEM): > 100 µM
- TGI (CCRF-CEM; read-out: pTGI): > 100 µM
- GI50 (EKVX): 3.63 µM
- LC50 (EKVX): 58.9 µM
- TGI (EKVX; read-out: pTGI (converted)): 17.8 µM
- GI50 (HOP-62): 3.8 µM
- LC50 (HOP-62): 39.8 µM
- TGI (HOP-62; read-out: pTGI (converted)): 14.5 µM
- IC50 (MCF7 [10]): 10 µM
- GI50 (HL-60): 3.09 µM
- LC50 (HL-60): > 100 µM
- TGI (HL-60; read-out: pTGI (converted)): 8.51 µM
- GI50 (COLO 205): 7.94 µM
- CC50 (COLO 205; [13]): 56.2 µM
- TGI (COLO 205; read-out: pTGI (converted)): 22.4 µM
- zone of inhibition at 20 µg/disc (Saccharomyces cerevisiae [11]): 11 mm
- zone of inhibition at 20 µg/disc (Saccharomyces cerevisiae [12]): 12 mm
